# ChEMBL document CHEMBL1126008, “Decorporation of aged americium deposits by oral administration of lipophilic polyamino carboxylic acids” (1992)
# Columns and labels:
# [1] = tested on: Canis familiaris; test: In vitro elimination of Pu (given as citrate) from in vivo tagged canine liver cytosol after administration of the compound; value expressed as following filtrate to residue activity; type: functional, Canis lupus familiaris
# Outline: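 Liver homogenate in 0.25 M sucrose from a dog injected with Pu-citrate 7 days before sacrifice. Spun 20 min at 40000g to give cytosol, which was dialyzed against 50 mM TRIS-HCl. Cytosol mixed 1:1 with 4 mM compound (stock) in 0.1 M TRIS-HCl, pH 7.5, 270–300 mOsm. Incubated 2 h at 40 °C, then pressure-filtered through a 10000 Da cutoff. Read-out: Pu filtrate/residue ratio; control had no compound.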
# [2] = tested on: Rattus norvegicus; test: Reduction in both femora 241Am after daily feeding of 200 uM of the compound/kg of body weight to rats for 10 days; type: functional
# Outline: (§1)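 Sprague-Dawley rats aged 60 days, nine per group. ²⁴¹Am in citrate buffer pH 3.5 given as a single jugular iv injection. From one week later, compound given at 50 μmol/rat (about 200 μmol/kg) in a daily 25 g chow ration for 10 days; untreated controls. Tissues counted for ²⁴¹Am at necropsy. Reduction = […]. p values given.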
# [3] = tested on: Rattus norvegicus; test: Reduction in carcass 241Am after daily feeding of 200 uM of the compound/kg of body weight to rats for 10 days; type: functional; outline: as §1
# [4] = tested on: Rattus norvegicus; test: Reduction in liver 241Am after daily feeding of 200 uM of the compound/kg of body weight to rats for 10 days; type: functional; outline: as §1
# [5] = tested on: Rattus norvegicus; test: Reduction in one kidney 241AM after daily feeding of 200 uM of the compound/kg of body weight to rats for 10 days; type: functional; outline: as §1
# [6] = species on record: Rattus norvegicus; test: Percent retention in rat carcass was measured in situ using intestinal tied-loop technique; type: functional, organism-based
# [7] = species on record: Rattus norvegicus; test: Percent retention in rat gut section was measured in situ using intestinal tied-loop technique; type: functional, organism-based
# [8] = species on record: Rattus norvegicus; test: Percent retention in rat liver was measured in situ using intestinal tied-loop technique; type: functional, organism-based
# [9] = species on record: Rattus norvegicus; test: Percent retention in rat lumen was measured in situ using intestinal tied-loop technique; type: functional, organism-based
# [10] = tested on: Rattus norvegicus; test: Reduction in whole body 241Am after daily feeding of 200 uM of the compound/kg of body weight to rats for 10 days; type: functional; outline: as §1
# [11] = tested on: Rattus norvegicus; test: Weight gain after daily feeding of 200 uM of the compound/kg of body weight to rats for 10 days; type: functional
# Outline: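 Sprague-Dawley rats aged 60 days, nine per group, given ²⁴¹Am iv (jugular, citrate pH 3.5) one week before feeding began. Compound given at 50 μmol/rat (about 200 μmol/kg) daily in 25 g chow for 10 days; untreated controls. Weight gain over the feeding period reported as mean ± deviation.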
# [12] = species on record: Rattus norvegicus; test: Percent retention in rat visera was measured in situ using intestinal tied-loop technique; type: functional, organism-based
SMILES,Activity [1],Reduction [2] [%],Reduction [3] [%],Reduction [4] [%],Reduction [5] [%],Retention [6] [%],Retention [7] [%],Retention [8] [%],Retention [9] [%],Reduction [10] [%],Weight [11] [g],Retention [12] [%]
CCCCCCCCN(CCN(CCN(CCN(CC(=O)O)CC(=O)O)CC(=O)O)CC(=O)O)CC(=O)O,0.16,–,–,–,–,–,–,–,–,–,–,–
CCCCCCCCCCCCN(CCN(CCN(CCN(CC(=O)O)CC(=O)O)CC(=O)O)CC(=O)O)CC(=O)O,0.26,17,20,71,23,20,73,3,73,29,55.7,4
CCCCCCCCCCCCCCCCCCCCCCN(CCN(CCN(CCN(CC(=O)O)CC(=O)O)CC(=O)O)CC(=O)O)CC(=O)O,–,32,37,89,26,–,–,–,–,44,70.2,–
